Reference: article PMC2386536 (The Journal of Endocrinology, 2008)

What was measured:
[1] = test system: ischaemia–reperfusion injury in the rat; assay: EPR free radical production from hearts after in vivo ischaemia–reperfusion; conditions: CP-H spin trap
Procedure, shortened: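 Hearts were excised after in vivo ischaemia–reperfusion (45 min/2 h) and perfused retrogradely with warmed, gassed Krebs–Henseleit. With the LCA snare re-tied, 10 μl of 10−1 M CP-H spin trap was injected above the heart and 500 μl perfusate (drops 6–11) collected, four times per heart and averaged. This was repeated with the snare released, then with 500 U SOD. Samples were incubated at 37 °C for 20 min and read by EPR.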

[2] = mean arterial blood pressure and heart rate during ischaemia–reperfusion; format: in vivo, rat; conditions: data not shown
Procedure, shortened: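 They were then dosed with test compound or vehicle for 5 days, with the last dose 2–3 h before surgery. Under pentobarbitone anaesthesia (60 mg/kg i.p.), MABP was recorded via a carotid artery cannula. The protocol was 20-min stabilisation, 45-min LCA occlusion, then 2-h reperfusion.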

[3] = test system: ischaemia and reperfusion in the rabbit; conditions: in vivo; cited from earlier work

SMILES | free radical production from the AAR compared with placebo/vehicle [1] | effect on MABP pattern and MABP at end of ischaemia or reperfusion [2] | cardioprotection / infarct size [3]
C[C@]12CC[C@@H]3c4ccc(O)cc4CC[C@H]3[C@@H]1CC[C@@H]2O [17βE2, 17β-oestradiol] | Significantly fewer free radicals | did not have a significant effect | –
CCCc1c(-c2ccc(O)cc2)nn(-c2ccc(O)cc2)c1-c1ccc(O)cc1 [PPT, 4,4,4-4 propyl-(1H)-pyrazole 1,3,5-triyltrisphenol] | – | – | reduced infarct size
